Data set [1] deals with T1, C5a anaphylatoxin chemotactic receptor 1 (Homo sapiens) (UniProt P21730).
T1 sequence (whole entry): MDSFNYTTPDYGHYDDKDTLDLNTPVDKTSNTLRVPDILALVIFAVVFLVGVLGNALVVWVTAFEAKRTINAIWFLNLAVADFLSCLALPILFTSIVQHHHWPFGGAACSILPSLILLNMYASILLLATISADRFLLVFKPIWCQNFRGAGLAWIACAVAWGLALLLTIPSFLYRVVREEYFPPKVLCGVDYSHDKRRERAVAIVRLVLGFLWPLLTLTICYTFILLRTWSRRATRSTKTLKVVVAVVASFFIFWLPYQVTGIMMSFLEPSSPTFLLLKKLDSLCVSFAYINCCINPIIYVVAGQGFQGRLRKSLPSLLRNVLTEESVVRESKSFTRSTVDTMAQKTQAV
The data set is described as follows: Antagonist activity at C5a receptor in human PMNC assessed as inhibition of C5a-induced chemotaxis at 1000 nM after 2 hrs by microtiter format trans-well migration assay. It is filed as functional. The gist of the method:
(§1)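 Microtiter trans-well migration assay in Gey's balanced salt solution with 1 mg/mL endotoxin-free BSA, no fetal calf serum. Migration ran 2 h at 37 °C. Compounds dissolved in DMSO and added to both top and bottom compartments, final DMSO 1%.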

The test system of data set [2] is Mus musculus. In words: Antiinflammatory activity in mouse assessed as inhibition of LPS-induced TNFalpha upregulation at 0.00075 mg, sc measured 2 hrs after LPS challenge. The class given is functional. The gist of the method:
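Murine sublethal endotoxemia: LPS given intraperitoneally, serum TNF-α measured 2 h after LPS injection. Compound vehicle 0.6% DMSO plus 1% carboxymethylcellulose (final concentrations) in sterile water.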

For data set [3], the target named is T1, C5a anaphylatoxin chemotactic receptor 1 (Homo sapiens). In words: Antagonist activity at C5a receptor in human PMNC assessed as inhibition of C5a-induced chemotaxis at 0.01 nM after 2 hrs by microtiter format trans-well migration assay. It is filed as functional. The gist of the method: as §1
Data set [4] deals with C-C chemokine receptor type 5 (Homo sapiens) (UniProt P51681). The data set is described as follows: Antagonist activity at CCR5 in human THP1 cells assessed as inhibition of CCL5-induced chemotaxis after 2 hrs by microtiter format trans-well migration assay. The class given is functional, cell-based. As to conditions: THP-1. The gist of the method:
as §1

For data set [5], the system named is Mus musculus. In words: Antiinflammatory activity in mouse assessed as inhibition of LPS-induced TNFalpha upregulation at 0.0025 ug, sc measured 2 hrs after LPS challenge. It is filed as functional. The gist of the method:
(§2)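 Murine sublethal endotoxemia: LPS given intraperitoneally, with serum TNF-α measured 2 h after the LPS injection as the end point. Compound was given subcutaneously or orally. Vehicle was 0.6% DMSO and 1% carboxymethylcellulose (final concentrations) in sterile water. Effect is reported as % relative to control.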

A short description of data set [6]: Antagonist activity at Interleukin-8 receptor in human PMNC assessed as inhibition of CXCL8-induced chemotaxis at 0.1 nM after 2 hrs by microtiter format trans-well migration assay. The class given is functional. The gist of the method: as §1
Data set [7] deals with T2, C-C chemokine receptor type 1 (Homo sapiens) (UniProt P32246).
T2 sequence (whole entry): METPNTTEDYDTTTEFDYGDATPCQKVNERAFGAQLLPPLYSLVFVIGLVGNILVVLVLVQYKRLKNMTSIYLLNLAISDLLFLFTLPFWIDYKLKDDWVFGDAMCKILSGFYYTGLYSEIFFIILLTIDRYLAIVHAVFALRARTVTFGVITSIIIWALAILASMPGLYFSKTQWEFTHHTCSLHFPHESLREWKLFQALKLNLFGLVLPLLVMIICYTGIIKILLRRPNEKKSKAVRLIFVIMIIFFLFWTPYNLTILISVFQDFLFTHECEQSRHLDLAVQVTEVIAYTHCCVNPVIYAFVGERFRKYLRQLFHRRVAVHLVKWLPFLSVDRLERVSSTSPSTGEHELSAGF
In words: Antagonist activity at CCR1 in human THP1 cells assessed as inhibition of CCL3-induced chemotaxis at 10 nM after 2 hrs by microtiter format trans-well migration assay. It is filed as functional, cell-based. As to conditions: THP-1. Summed up: as §1

The nature of data set [8]: Half life in Sprague-Dawley rat at 3 mg/kg, po administered as single dose. The class given is ADME, organism-based. The arrangement: dose 3 mg/kg, route oral. As to conditions: in vivo. Summed up:
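Male Sprague-Dawley rats, three per compound, receive a single oral dose by gavage in 1% carboxymethylcellulose in 0.9% saline, with food and water ad libitum. Plasma is sampled from 5 to 480 min and drug is quantified by positive-mode LC/MS/MS after acetonitrile/formic acid extraction. The lower limit of quantitation is about 2 ng/mL. Exposure is AUC(0→t) by the linear/log trapezoidal rule, and F is oral fractional bioavailability.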

For data set [9], the target named is T2, C-C chemokine receptor type 1 (Homo sapiens). The data set is described as follows: Antagonist activity at CCR1 in human THP1 cells assessed as inhibition of CCL3-induced chemotaxis at 100 nM after 2 hrs by microtiter format trans-well migration assay. The class given is functional, cell-based. As to conditions: THP-1. The gist of the method: as §1
In data set [10] the target is C-C chemokine receptor type 5 (Homo sapiens) (UniProt P51681). In words: Antagonist activity at CCR5 in human THP1 cells assessed as inhibition of CCL5-induced chemotaxis at 1000 nM after 2 hrs by microtiter format trans-well migration assay. As to conditions: THP-1. The class given is functional, cell-based. Summed up:
as §1

Data set [11] has as its system THP-1. The data set is described as follows: Endogenous chemoattractant activity at human THP1 cells assessed as cell migration at 0.01 nM after 2 hrs by microtiter format trans-well migration assay. The class given is functional.
For data set [12], the system named is THP-1. The data set is described as follows: Toxicity in human THP1 cells assessed as change in cell size at 10 nM by forward scatter flow cytometry relative to control. The class given is cell-based. As to conditions: thp-1, 0.01 µM.
In data set [13] the test system is Mus musculus. In words: Antiinflammatory activity in mouse assessed as inhibition of LPS-induced TNFalpha upregulation at 0.0075 ug, sc measured 2 hrs after LPS challenge. The class given is functional. Summed up: as §2
In data set [14] the test system is Mus musculus. In words: Antiinflammatory activity in mouse assessed as inhibition of LPS-induced TNFalpha upregulation at 0.0075 mg, po measured 2 hrs after LPS challenge. It is filed as functional. The gist of the method: as §2
For data set [15], the system named is THP-1. In words: Endogenous chemoattractant activity at human THP1 cells assessed as cell migration at 1000 uM after 2 hrs by microtiter format trans-well migration assay. It is filed as functional.
Data set [16] concerns Mus musculus. The data set is described as follows: Antiinflammatory activity in mouse assessed as inhibition of LPS-induced TNFalpha upregulation at 0.0025 mg, sc measured 2 hrs after LPS challenge. It is filed as functional. Summed up:
as §2

The test system of data set [17] is THP-1. The data set is described as follows: Toxicity in human THP1 cells assessed as change in cell size at 1000 nM by forward scatter flow cytometry relative to control. It is filed as cell-based. As to conditions: thp-1, 1 µM.
The target of data set [18] is C-X-C chemokine receptor type 4 (Homo sapiens) (UniProt P61073). The data set is described as follows: Antagonist activity at CXCR4 in human THP1 cells assessed as inhibition of CXCL12-induced chemotaxis after 2 hrs by microtiter format trans-well migration assay. It is filed as functional, cell-based. As to conditions: THP-1. Summed up:
as §1

Data set [19] has as its target C-C chemokine receptor type 5 (Homo sapiens) (UniProt P51681). In words: Antagonist activity at CCR5 in human THP1 cells assessed as inhibition of CCL5-induced chemotaxis at 0.1 nM after 2 hrs by microtiter format trans-well migration assay. The class given is functional, cell-based. As to conditions: THP-1. The gist of the method: as §1
Data set [20] relates to Mus musculus. In words: Antiinflammatory activity in mouse assessed as inhibition of LPS-induced TNFalpha upregulation at 0.25 mg, sc measured 2 hrs after LPS challenge. It is filed as functional. Summed up: as §2
Data set [21] is described as follows: Clearance in Sprague-Dawley rat at 1 mg/kg, iv administered as single dose. The class given is ADME, organism-based. The arrangement: dose 1 mg/kg, route intravenous. As to conditions: in vivo. The gist of the method:
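Male Sprague-Dawley rats, three per compound, receive a single intravenous dose in 5% DMSO in 0.9% saline. Food and water are given ad libitum. Plasma is taken at 5, 15, 30, 60, 120, 180, 240 and 480 min. Drug is measured by LC/MS/MS after extraction with 0.1% formic acid in acetonitrile. The curve is back-extrapolated to time zero assuming an initial volume of 0.26 L/kg.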

In data set [22] the target is T1, C5a anaphylatoxin chemotactic receptor 1 (Homo sapiens). In words: Antagonist activity at C5a receptor in human PMNC assessed as inhibition of C5a-induced chemotaxis at 10 nM after 2 hrs by microtiter format trans-well migration assay. It is filed as functional. The gist of the method:
as §1

The source of these data is ChEMBL document CHEMBL1136923, “Highly potent, orally available anti-inflammatory broad-spectrum chemokine inhibitors” (J Med Chem, 2009).

C-C chemokine receptor type 5 (Homo sapiens), sequence (P51681 whole entry, looked up): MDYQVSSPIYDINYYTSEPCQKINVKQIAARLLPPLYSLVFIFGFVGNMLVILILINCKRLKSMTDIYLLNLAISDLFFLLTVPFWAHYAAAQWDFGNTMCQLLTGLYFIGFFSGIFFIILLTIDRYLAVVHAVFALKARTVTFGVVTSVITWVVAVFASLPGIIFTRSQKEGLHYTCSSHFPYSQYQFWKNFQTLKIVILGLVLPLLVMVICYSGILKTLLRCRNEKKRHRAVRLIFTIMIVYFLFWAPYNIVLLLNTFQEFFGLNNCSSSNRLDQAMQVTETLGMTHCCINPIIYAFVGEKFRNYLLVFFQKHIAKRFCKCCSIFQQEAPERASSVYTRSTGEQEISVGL
C-X-C chemokine receptor type 4 (Homo sapiens), sequence (P61073 whole entry): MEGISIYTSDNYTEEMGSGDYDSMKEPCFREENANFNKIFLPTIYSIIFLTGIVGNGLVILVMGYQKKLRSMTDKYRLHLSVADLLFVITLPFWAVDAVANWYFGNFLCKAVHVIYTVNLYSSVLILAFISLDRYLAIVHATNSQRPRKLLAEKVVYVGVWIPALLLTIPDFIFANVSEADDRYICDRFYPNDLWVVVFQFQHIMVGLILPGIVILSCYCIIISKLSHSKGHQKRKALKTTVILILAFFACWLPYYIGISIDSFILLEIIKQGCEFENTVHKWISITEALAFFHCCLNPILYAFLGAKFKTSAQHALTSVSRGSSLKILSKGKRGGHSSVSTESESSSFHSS

Turning to `CCCCCCCCCCC(C)(C)C(=O)N[C@H]1CCCCNC1=O`, the inhibition in [1] is 26%; in data set [3], 20%; in data set [7] it was 98%; in data set [9], 95%; in data set [10] it was 100%; in data set [19] it was 16.5%. Further, the inhibition in data set [22] was -3%. For the same compound, the “inhibition (INH)” value with Mus musculus [2] was found to be 57%; in the data set on Mus musculus [5], 29%; in the data set on Mus musculus [13], 54%; with Mus musculus [14], 12%; in the data set on Mus musculus [16] it was 57%; in the data set on Mus musculus [20] it was 79%. The ED50 in data set [4] was determined as 0.9 nM; in data set [18] it was 1 nM. The inhibition at 0.0001 µM in [6] stood at 12.5%. The compound further gave a half-life in data set [8] of 1.7 h. Further, the Activity in the data set on THP-1 [11] stood at 5337%; with THP-1 [15], 1602%. The “fold change (FC)” value came to 1.04 with THP-1 [12] and 1.05 in the data set with THP-1 [17]. This compound yielded a clearance in data set [21] of 2.4 L/h/kg.
